Experimental data published in PMC9290614 (The Journal of Dermatology, 2021).
“And” between values parts separate entries of the source, which are not always exact repeats. Identical values can stand only once. Like-named read-outs stand apart in the source and are kept apart here.

Legend:
[1] = tested on: plasma IL-17A, IL-17F, and IL-22; conditions: 30 mg b.i.d., PSOR-009 (ESTEEM 2) and PSOR-011 PD subsets; cited from earlier work
[2] = assay type: in vivo, human; conditions: for Cmin (predose trough): geometric mean (CV% geometric mean); for AUC / AUC(0-t) / Cmax / Vd/F / half-life / Tmax: human, plasma, oral; for Tmax: median (minimum, maximum)
[3] = tested on: subjects with moderate to severe psoriasis; conditions: cited from earlier work
[4] = predominantly Caucasian healthy subjects, mean [SD]; cited from earlier work
CYP3A4 = conditions: multiple p.o. doses of rifampicin (strong CYP3A4 induction); cited from earlier work
Population PK = assay type: in vivo, human; conditions: for AUC: human, plasma, oral, Median week 16 apremilast exposure (AUCτ,ss) derived from the PPK model, all subjects
How it was run: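 Pooled plasma levels came from healthy or patient subjects: single oral 20–50 mg or multiple 30/50 mg b.i.d. in phase 1, plus phase 2b/3 psoriasis studies, including Japanese sparse/intensive samples at weeks 8–24. After below-LOQ exclusion, 5704 samples remained. Base model: CL/F, first-order Ka, absorption lag, Vc/F, mixed residual error. Tested covariates included age, sex, race, bodyweight and smoking.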

[5] = tested on: subjects with moderate to severe psoriasis; test: Exposure-response; assay type: in vivo, human; conditions: for Predicted probability of achieving sPGA response (0 or 1) at week 16: non-Japanese, placebo 5.0%; for Predicted probability of achieving PASI-75 response at week 16: placebo 6.1%; for Predicted probability of achieving PASI-50 response at week 16: placebo 20.0%; for sPGA Probability: at race-specific median AUCτ,ss; for Predicted probability of sPGA response (0 or 1): typical model-derived exposure, Japanese subjects, placebo 14.1%
[6] = PSOR-008/ESTEEM 1, 30 mg b.i.d.
[7] = PSOR-011, Japanese subjects, 30 mg b.i.d.
[8] = 10 mg b.i.d., median exposure 1065.4 ng·h/mL
[9] = 20 mg b.i.d., median exposure 2030.6 ng·h/mL
[10] = 30 mg b.i.d., median exposure 3169.2 ng·h/mL

## CCOc1cc([C@@H](CS(C)(=O)=O)N2C(=O)c3cccc(NC(C)=O)c3C2=O)ccc1OC [apremilast]
[1]
  Effect on plasma IL-17A, IL-17F, and IL-22: significantly reduced
[2]; Japanese subjects, 20 mg b.i.d., week 20, n = 21
  Cmin (predose trough): 91 ng/mL and 90.8 (50.1) ng/mL
[2]; Japanese subjects, 30 mg b.i.d., week 20, n = 20
  Cmin (predose trough): 104 ng/mL and 104 (66.6) ng/mL
[2]; Japanese subjects, dose from 20 to 30 mg b.i.d.
  Increase of mean AUCτ and Cmax with increase in dose: ~ 1.2 times
[2]; 20 mg
  AUC: 1960 ng·h/mL
  AUC(0-t): 1600 ng·h/mL
  Cmax: 304 ng/mL
  Vd/F: 68 L
  half-life: 4.31 h
[2]; 20 mg, Japanese subjects, 20 mg b.i.d., week 20, n = 21
  Tmax: ~2 h
[2]; 30 mg
  AUC: 2400 ng·h/mL
  AUC(0-t): 1970 ng·h/mL
  Cmax: 374 ng/mL
  Vd/F: 83.1 L
  half-life: 4.06 h
[2]; 30 mg, Japanese subjects, 30 mg b.i.d., week 20, n = 20
  Tmax: ~2 h
[3]; PSOR-005, 30 mg b.i.d.
  Rate of PASI-75 response at week 16: 40.9%
  Rate of sPGA response (0 or 1) at week 16: 33.0%
[3]; PSOR-005
  Treatment effect (difference in proportions between apremilast 30 mg b.i.d. and placebo), PASI-75: 35.2%
  Treatment effect (difference in proportions between apremilast 30 mg b.i.d. and placebo), sPGA response: 21.1%
[3]; [6]
  Rate of PASI-75 response at week 16: 33.1%
  Rate of sPGA response (0 or 1) at week 16: 21.7%
[3]; PSOR-008/ESTEEM 1
  Treatment effect (difference in proportions between apremilast 30 mg b.i.d. and placebo), PASI-75: 27.8%
  Treatment effect (difference in proportions between apremilast 30 mg b.i.d. and placebo), sPGA response: 17.8%
[3]; [7]
  Rate of PASI-75 response at week 16: 28.2%
  Rate of sPGA response (0 or 1) at week 16: 29.6%
[3]; PSOR-011
  Treatment effect (difference in proportions between apremilast 30 mg b.i.d. and placebo), PASI-75: 21.1%
  Treatment effect (difference in proportions between apremilast 30 mg b.i.d. and placebo), sPGA response: 20.8%
[4]
  AUC0-∞: 3270 [1081] ng·h/mL
  Cmax: 298 [81.4] ng/mL
CYP3A4
  Decrease in apremilast exposure: ~72%
  Increase in apremilast clearance: 3.6 times
Population PK
  Clearance faster than in a typical 45-year-old: 14%
Population PK; 80-year-old
  Clearance slower than in a 45-year-old: 8%
Population PK; 102-kg individual
  Vc/F greater than in a typical 82-kg individual: approximately 14%
Population PK; final PPK model
  CL/F, typical value (RSE %): 9.25 (3.4) L/h
  Clearance faster in Japanese versus non-Japanese individuals: approximately 17%
  Ka, first-order rate of absorption, typical value (RSE %): 1.83 (11.7) h^−1
  Lag time of absorption, typical value (RSE %): 0.290 (11.7) h
  Reduction of CL/F in subjects with psoriasis compared with healthy subjects: approximately 17%
  Vc/F, typical value (RSE %): 115 (2.2) L
Population PK; 20 mg, 20 mg b.i.d.
  AUC: 2030 ng·h/mL
Population PK; 30 mg, 30 mg b.i.d.
  AUC: 3170 ng·h/mL
[5]; [8]
  Predicted probability of achieving sPGA response (0 or 1) at week 16: 16.2%
  Predicted probability of achieving PASI-75 response at week 16: 19.0%
  Predicted probability of achieving PASI-50 response at week 16: 43.8%
[5]; 20 mg BID, Caucasian
  sPGA Probability: 23.2%
[5]; 20 mg BID, Japanese
  sPGA Probability: 32.9%
[5]; [9]
  Predicted probability of achieving sPGA response (0 or 1) at week 16: 22.7%
  Predicted probability of achieving PASI-75 response at week 16: 28.6%
  Predicted probability of achieving PASI-50 response at week 16: 55.3%
[5]; 20 mg b.i.d.
  Predicted probability of sPGA response (0 or 1): 33.8%
[5]; 30 mg BID, Caucasian
  sPGA Probability: 27.5%
[5]; 30 mg BID, Japanese
  sPGA Probability: 36.3%
[5]; [10]
  Predicted probability of achieving sPGA response (0 or 1) at week 16: 27.3%
  Predicted probability of achieving PASI-75 response at week 16: 36.5%
  Predicted probability of achieving PASI-50 response at week 16: 62.8%
[5]; 30 mg b.i.d.
  Predicted probability of sPGA response (0 or 1): 37.5%
